Reference: ChEMBL document CHEMBL3580607, “Anti-parasitic Guanidine and Pyrimidine Alkaloids from the Marine Sponge Monanchora arbuscula” (J Nat Prod, 2015)
Values after ≈ are worked out from the molar mass of the structure shown. Active and inactive are the calls of the source. The calls are words filed in the database; no cut-off is given here.

How the values were obtained:
[1] = tested on: Trypanosoma cruzi; test: Potency index, ratio of benznidazole IC50 to compound IC50 for trypomastigote stage of Trypanosoma cruzi Y; type: functional
[2] = tested on: Leishmania infantum; test: Antileishmanial activity against promastigote stage of Leishmania infantum MHOM/BR/1972/LD assessed as reduction of cell viability after 48 hrs by MTT assay; type: functional, organism-based
In short: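 L. infantum promastigotes exposed to alkaloids dissolved in DMSO, diluted in M-199 medium, highest concentration 156 μM, with internal controls; viability read by MTT after 48 h incubation. IC50 from sigmoidal dose–response curves, mean and standard deviation of replicates from at least two independent assays, with 95% CI.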

[3] = tested on: LLC-MK2; test: Cytotoxicity against rhesus monkey LLC-MK2 cells assessed as inhibition of cell viability after 48 hrs by MTT assay; type: cell-based; conditions: Macaca mulatta, LLC-MK2, 48 h
In short: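 LLC-MK2 rhesus monkey kidney cells seeded at 4 × 10^4 per well, exposed to alkaloids at up to 200 μM for 48 h; viability by MTT. IC50 from sigmoidal dose–response fits with 95% CI, replicates from at least two independent assays.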

[4] = tested on: MCF7; test: Cytotoxicity against human MCF7 cells; type: functional, cell-based
[5] = tested on: Leishmania infantum; test: Antileishmanial activity against intracellular amastigote stage of Leishmania infantum MHOM/BR/1972/LD infected in BALB/c mouse peritoneal macrophages assessed as reduction of parasite burden after 120 hrs by Giemsa staining assay; type: functional, organism-based
In short: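 Peritoneal macrophages from BALB/c mice (collected in RPMI-1640 with 10% FBS, 37 °C, 5% CO2) infected with L. infantum amastigotes from spleens of infected hamsters, at a 1:10 macrophage:amastigote ratio. Compound exposure for 120 h, then Giemsa staining; infected macrophages counted out of 500 cells. Miltefosine as standard drug control.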

[6] = tested on: Trypanosoma cruzi; test: Antitrypanosomal activity against trypomastigote stage of Trypanosoma cruzi Y assessed as inhibition of cell viability after 24 hrs by MTT assay; type: functional, organism-based
In short: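 T. cruzi Y-strain trypomastigotes incubated with alkaloids for 24 h; viability by MTT. Benznidazole as standard drug control. IC50 from sigmoidal dose–response curves, mean and standard deviation of replicates from at least two independent assays, 95% CI.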

[7] = tested on: A549; test: Cytotoxicity against human A549 cells; type: functional, cell-based
[8] = tested on: HeLa; test: Cytotoxicity against human HeLa cells; type: functional, cell-based
[9] = Cytotoxicity against human MCF10A cells; type: cell-based; conditions: mcf-10a
[10] = Selectivity index, ratio of IC50 for rhesus monkey LLC-MK2 cells to IC50 for trypomastigote stage of Trypanosoma cruzi Y; type: toxicity, cell-based; conditions: read-out: Ratio IC50
In short: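 The ratio divides the LLC-MK2 IC50 by the T. cruzi trypomastigote IC50. LLC-MK2 cells were seeded at 4 × 10^4/well, given compound up to 200 μM for 48 h, and read by MTT. Y-strain trypomastigotes were exposed for 24 h, with MTT read-out. IC50s come from sigmoidal dose–response fits (95% CI), using replicates from at least two independent assays.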

[11] = tested on: Leishmania infantum; test: Leishmanicidal activity against promastigote stage of Leishmania infantum MHOM/BR/1972/LD assessed as reduction of mitochondrial membrane potential at 2 uM measured after 60 mins by MitoTracker Red CM-H2XROS dye-based fluorimetric microplate reader analysis relative to control; type: functional; parameters: scale not given: the % may be the effect or the level left
In short: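 L. infantum promastigotes at 2 × 10^6/well exposed to 2 μM compound for 60 min, then MitoTracker Red CM-H2XROS (500 nM) added; fluorescence at excitation 540 nm / emission 595 nm. Controls: DMSO, compound alone, untreated parasites, medium without cells.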

[12] = tested on: Leishmania donovani; test: Antileishmanial activity against promastigote stage Leishmania donovani assessed as growth inhibition after 72 hrs by Alamar blue assay; type: functional, organism-based
[13] = tested on: Leishmania infantum; test: Antileishmanial activity against promastigote stage of Leishmania infantum MHOM/BR/1972/LD assessed as increase in membrane permeability at 2 uM measured at 60 mins by SYTOX green staining-based fluorimetric microplate reader analysis
[14] = tested on: Trypanosoma brucei brucei; test: Antitrypanosomal activity against Trypanosoma brucei brucei GUTat 3.1 after 72 hrs by Alamar blue assay; type: functional, organism-based; conditions: GUTat 3.1, 72 h
[15] = tested on: Leishmania donovani; test: Antileishmanial activity against Leishmania donovani; type: functional, organism-based
[16] = tested on: Leishmania infantum; test: Leishmanicidal activity against promastigote stage of Leishmania infantum MHOM/BR/1972/LD assessed as increase in reactive oxygen species production at 2 uM measured after 60 mins by H2DCf-DA probe-based fluorimetric microplate reader analysis relative to control; type: functional
In short: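 Promastigotes (2 × 10^6/well) given 2 μM compound for 60 min, then H2DCf-DA (5 μM) for 15 min; fluorescence at 485/520 nm. Oligomycin (20 μM) as positive control; data normalized with oligomycin-treated parasites as 100% and untreated as 0%.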

IC50 [6] [µM] | Compound | Ratio IC50 [1] | IC50 [2] [nM] | IC50 [3] [µM] | Activity [5] | IC50 [12] [µg/mL] | other results
8 | CCCCCCCCCc1cc2n(c(=N)n1)CCC2 | 54 | 2000 | 26 | inactive | – | Activity [4]: inactive; Activity [7]: inactive; Activity [8]: inactive; Activity [9]: Non-toxic
64 | CCCCCCCCC[C@@H]1C[C@@H]2CC[C@H]3[C@@H](C(=O)OCCCCNC(=N)N)[C@@H](C)N=C(N1)N23 | – | 2000 | 130 | inactive | – | –
7 | CCCCCCCC[C@@H]1C[C@@H]2CC[C@H]3[C@@H](C(=O)OC(C)CCCCCCC[C@@H]4C[C@@H]5CC[C@@H]6C[C@H](C)NC(=N4)N65)[C@@H](C)N=C(N1)N23 (stereo partly specified) [NORBATZELLADINE L] | 54 | 2000 | 85 | inactive | – | selectivity ratio [10]: 12; Activity [16]: 65%; Activity [11]: 30%; Activity [13]: 82%

The next lines start with the compound.

Compound | IC50 [6] [µM] | Ratio IC50 [1] | IC50 [2] [nM] | IC50 [3] [µM] | Activity [5] | IC50 [12] [µg/mL] | other results
CCCCCCC[C@@H]1C[C@@H]2CC[C@H]3[C@@H](C(=O)O[C@H](C)CCCCCCC[C@@H]4C[C@@H]5CC[C@@H]6C[C@H](C)N=C(N4)N65)[C@@H](C)N=C(N1)N23 | 5 | 54 | 4000 | 10 | inactive | – | –
CCCCCCCCC[C@@H]1C[C@@H]2CC[C@H]3[C@@H](C(=O)OC(C)CCCCCCC[C@@H]4C[C@@H]5CC[C@@H]6C[C@H](C)NC(=N4)N65)[C@@H](C)N=C(N1)N23 (stereo partly specified) [BATZELLADINE L] | 2 | 54 | 2000 | 22 | inactive | 1.9 (≈ 2.91 µM) | selectivity ratio [10]: 7; Activity [11]: 35%; Activity [13]: 43%
CCCCCCC[C@@H]1C[C@@H]2CCC3=C(C(=O)OCCCCCCC[C@@H]4C[C@@H]5CC[C@@H]6C[C@H](C)NC(=N4)N65)C(C)N=C(N1)N32 (stereo partly specified) | – | – | – | – | – | 8.5 (≈ 14.3 µM) | –
O=C(Cn1ccnc1[N+](=O)[O-])NCc1ccccc1 [BENZNIDAZOLE] | 441 | – | – | 477 | – | – | –
CCC1C=CCC[C@@]2(C[C@@H]3CC[C@@H]4[C@H](C(=O)OCCCCCCCCCCCCCCCC(=O)N(CCCN)C[C@@H](O)CCN)[C@]5(CCC[C@@H](C)O5)NC(=N2)N34)O1 (stereo partly specified) | – | – | – | – | – | 6.8 (≈ 8.49 µM) | –
CCCCC[C@@H]1C[C@H]2CC[C@H]3C[C@@H](CCCCC)NC(=[N+]23)N1.O=C([O-])C(F)(F)F | – | – | – | – | – | – | IC50 [14]: 0.24 µg/mL
CCCC[C@H]1c2nc(=N)[nH]c3c2[C@H](CC3)C[C@@H]1C | – | – | – | – | – | – | IC50 [15]: 17 µg/mL (≈ 69.3 µM)
CCCCCCCCCCCCCCCCOP(=O)([O-])OCC[N+](C)(C)C [MILTEFOSINE] | – | – | 16000 | 122 | – | – | –
CC/C=C/CCC[C@@H]1C[C@@H]2CC[C@@H]3C[C@@H](CCCCCCC)NC(=[N+]32)N1.O=C([O-])C(F)(F)F | – | – | – | – | – | – | IC50 [14]: 0.24 µg/mL
CCCCCCC[C@H]1C[C@H]2CCC3=C(C(=O)OCCCCNC(=N)N)C(CCCCC)N=C(N1)N32 (stereo partly specified) | – | – | – | – | – | 5.5 (≈ 11.3 µM) | –
